Measured values reported in ChEMBL document CHEMBL2434829, “Synthesis of new andrographolide derivatives and evaluation of their antidyslipidemic, LDL-oxidation and antioxidant activity” (2013).
Activity calls are given as the source filed them. The rule behind the calls is not given here.

Key:
[1] = Antioxidant activity assessed as decrease in hydroxyl radicals level by measuring formation of malondialdehyde at 200 ug/ml after 90 mins by spectrophotometric analysis relative to control; assay type: functional; design: scale not given: the % may be the effect or the level left
Procedure, shortened: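 Hydroxyl radicals generated without enzyme from deoxyribose 2.8 mM, FeSO4·7H2O 2 mM, sodium ascorbate 2.0 mM and H2O2 2.8 mM in 50 mM KH2PO4 pH 7.4. Compound at 200 µg/mL. Incubated 37 °C for 90 min. Mannitol as standard.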

Rattus norvegicus [2] = assay: Antidyslipidemic activity in Charles foster rat assessed as decrease in triton WR-1339-induced triglyceride level in plasma at 100 mg/kg, po after 18 hrs relative to triton-treated rat; assay type: functional; design: scale not given: the % may be the effect or the level left
Procedure, shortened: (§1)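 Male adult Charles Foster rats (200–225 g), six per group. Triton WR-1339 400 mg/kg i.p., with test agent given orally at the same time as a gum acacia suspension in water; food withdrawn. Controls received vehicle. At 18 h, retro-orbital EDTA blood taken and centrifuged 2500 × g for 10 min at 4 °C. Plasma diluted 1:3 in saline; TC, PL and TG read enzymatically on an autoanalyzer. Percent change against triton group.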

[3] = Antioxidant activity assessed as reduction of microsomal lipid per-oxidation level by measuring formation of malondialdehyde at 200 ug/ml after 90 mins by spectrophotometric analysis relative to control; assay type: functional; design: scale not given: the % may be the effect or the level left
Rattus norvegicus [4] = assay: Antidyslipidemic activity in Charles foster rat assessed as decrease in triton WR-1339-induced phospholipid level in plasma at 100 mg/kg, po after 18 hrs relative to triton-treated rat; assay type: functional; design: scale not given: the % may be the effect or the level left; procedure, shortened: as §1
Rattus norvegicus [5] = assay: Antidyslipidemic activity in Charles foster rat assessed as increase in triton WR-1339-reduced post heparin lipolytic activity level in plasma at 100 mg/kg, po after 18 hrs by spectrophotometric analysis relative to triton-treated rat; assay type: functional; design: scale not given: the % may be the effect or the level left
Procedure, shortened: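 Triton WR-1339 hyperlipidemia in male Charles Foster rats: 400 mg/kg i.p. plus oral dose in gum acacia vehicle, fasted, 6 rats/group. Plasma taken 18 h later from retro-orbital blood. Post-heparin lipolytic activity measured spectrophotometrically as nmol free fatty acids formed/h/ml plasma. Percent change against triton-only rats; mean ± SD.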

[6] = Antioxidant activity assessed as decrease in superoxide anions level by measuring formation of formazone at 200 ug/ml after 30 mins by spectrophotometric analysis relative to control; assay type: functional; design: scale not given: the % may be the effect or the level left
Procedure, shortened: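 Superoxide made enzymatically with xanthine ([…]), xanthine oxidase (0.04 U) and nitroblue tetrazolium (320 µM) in 100 mM phosphate buffer pH 8.2. Compound at 200 µg/mL, sonicated in buffer. Incubated 37 °C for 30 min, stopped with glacial acetic acid, formazan read spectrophotometrically. Allopurinol as standard.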

Rattus norvegicus [7] = assay: Antidyslipidemic activity in Charles foster rat assessed as decrease in triton WR-1339-induced total cholesterol level in plasma at 100 mg/kg, po after 18 hrs relative to triton-treated rat; assay type: functional; design: scale not given: the % may be the effect or the level left; procedure, shortened: as §1
Rattus norvegicus [8] = assay: Antidyslipidemic activity in Charles foster rat assessed as increase in triton WR-1339-reduced lipoprotein lipase level in liver at 100 mg/kg, po relative to triton-treated rat; assay type: functional, organism-based; design: dose 100 mg/kg
Procedure, shortened: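 Rats given triton WR-1339 (400 mg/kg i.p.) with oral test agent in gum acacia, 6 per group. Liver homogenized 10% w/v in cold 100 mM phosphate buffer pH 7.2 and assayed for total lipoprotein lipase lipolytic activity. Mean ± SD.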

| SMILES | Activity [1] [%] | Activity (Rattus norvegicus [2]) [%] | Activity [3] [%] | Activity (Rattus norvegicus [4]) [%] | Activity (Rattus norvegicus [5]) [%] | Activity [6] [%] | Activity (Rattus norvegicus [7]) [%] | Activity (Rattus norvegicus [8]) |
| --- | --- | --- | --- | --- | --- | --- | --- | --- |
| OC[C@@H](O)[C@@H](O)[C@H](O)[C@H](O)CO | 50 | – | – | – | – | – | – | – |
| C=C1CC[C@@H]2[C@](C)(COC(C)=O)[C@H](OC(C)=O)CC[C@@]2(C)[C@@H]1C/C=C1/C(=O)OC[C@H]1OC(C)=O | 16 | 18 | 11 | 16 | 11 | 12 | 19 | – |
| Oc1ncnc2[nH]ncc12 | – | – | – | – | – | 54 | – | – |
| C[C@]1(CO)[C@H]2CC[C@@]3(CO3)[C@@H](C/C=C3/C(=O)OC[C@H]3O)[C@]2(C)CC[C@H]1O | 15 | 14 | 14 | 17 | 6 | 17 | 15 | – |
| Cc1ccc(C)c(OCCCC(C)(C)C(=O)O)c1 [GEMFIBROZIL] | – | 28 | – | 30 | 16 | – | 30 | Active |
| C=C1CC[C@@H]2[C@](C)(COS(=O)(=O)c3c(C)cc(C)cc3C)[C@H](O)CC[C@@]2(C)[C@@H]1C/C=C1/C(=O)OC[C@H]1O | 25 | 20 | 26 | 20 | 12 | 23 | 22 | – |
| CC1CC[C@@H]2[C@](C)(CO)[C@H](O)CC[C@@]2(C)[C@@H]1CCC1C(=O)OC[C@H]1O (stereo partly specified) | 17 | 15 | 14 | 13 | 4 | 13 | 11 | – |
| Cc1c(C)c2c(c(C)c1O)CC[C@@](C)(CCC[C@H](C)CCC[C@H](C)CCCC(C)C)O2 | – | – | 55 | – | – | – | – | – |
| CC1CC[C@@H]2[C@](C)(CO)[C@H](O)CC[C@@]2(C)[C@@H]1C/C=C1/C(=O)OC[C@H]1O (stereo partly specified) | 15 | 15 | 17 | 17 | 5 | 19 | 14 | – |
| C=C1CC[C@@H]2[C@](C)(COS(=O)(=O)c3ccc(C)cc3)[C@H](O)CC[C@@]2(C)[C@@H]1C/C=C1/C(=O)OC[C@H]1OC(C)=O | 30 | 22 | 29 | 22 | 13 | 27 | 20 | – |
| C=C1CC[C@@H]2[C@](C)(CO)[C@H](O)CC[C@@]2(C)[C@@H]1C/C=C1/C(=O)OC[C@H]1OC(C)=O | 17 | 15 | 19 | 13 | 7 | 19 | 13 | – |
| C=C1CC[C@@H]2[C@](C)(CO)[C@H](O)CC[C@@]2(C)[C@@H]1CCC1=CCOC1=O [DEOXYANDROGRAPHOLIDE] | 16 | 12 | 13 | 14 | 6 | 11 | 17 | – |
| CC(C)OC(=O)C(C)(C)Oc1ccc(C(=O)c2ccc(Cl)cc2)cc1 [FENOFIBRATE] | – | 33 | – | 33 | 17 | – | 32 | Active |
| C=C1CC[C@@H]2[C@](C)(CO)[C@H](O)CC[C@@]2(C)[C@@H]1C/C=C1\C=COC1=O | 18 | 18 | 13 | 17 | 10 | 16 | 19 | – |
| C=C1CC[C@H]2[C@@](C)(CCC(=O)[C@@]2(C)C=O)[C@@H]1C/C=C1/C(=O)OC[C@H]1O | 12 | 10 | 14 | 10 | 4 | 16 | 13 | – |
| C=C1CC[C@@H]2[C@]3(C)COC(C)(C)O[C@@H]3CC[C@@]2(C)[C@@H]1C/C=C1/C(=O)OC[C@H]1O | 11 | 15 | 17 | 12 | 6 | 15 | 16 | – |
| C=C1CC[C@@H]2[C@](C)(CO)[C@H](O)CC[C@@]2(C)[C@@H]1CCC1C(=O)OC[C@H]1O (stereo partly specified) | 11 | 11 | 10 | 10 | 5 | 14 | 12 | – |
| C=C1CC[C@@H]2[C@](C)(COS(=O)(=O)c3c(C)cc(C)cc3C)[C@H](O)CC[C@@]2(C)[C@@H]1C/C=C1/C(=O)OC[C@H]1OC(C)=O | 28 | 11 | 26 | 14 | 6 | 31 | 12 | – |
| C=C1CC[C@@H]2[C@]3(C)COC(C)(C)O[C@@H]3CC[C@@]2(C)[C@@H]1C/C=C1/C(=O)OC[C@H]1OC(C)=O | 25 | 13 | 26 | 14 | 5 | 23 | 16 | – |
